Assay results pooled from the literature.
Compare with care: the assays were run in different laboratories.
P2RY14: P2Y purinoceptor 14 (P2RY14, Homo sapiens, UniProt Q15391)
Nuclear receptor subfamily 4 group A member 2: Nuclear receptor subfamily 4 group A member 2 (Homo sapiens, UniProt P43354)

SMILES	target	assay	test system	setting	endpoint	result
CCCCC(=O)Nc1ccc(-c2ccc3ncn(CCC)c(=O)c3c2)cn1	Tyrosine-protein kinase JAK3, JH1 (JAK3, Homo sapiens, UniProt P52333)	binding, competition with immobilised ligand	–	0.5 µM	remaining binding	100%
CC(C)OC(=O)[C@H](Cc1c[nH]c2ccccc12)NC(=O)COc1ccccc1	P2RY14	cAMP, antagonist	HEK293	0.1 µM	inhibition	79.3%
NC/C(=C\F)COc1cccc(Cn2c(=S)[nH]c(=O)c3[nH]cnc32)c1	Eosinophil peroxidase (Homo sapiens, UniProt P11678)	enzyme activity, inhibitor	–	15 µM	remaining activity	41.3%
O=C(N[C@@H](Cc1c[nH]c2ccccc12)C(=O)O)c1cscn1	P2RY14	cAMP, antagonist	HEK293	0.1 µM	inhibition	60.5%
Cc1cc(O)c(-c2ccc([C@@H](C)CN(C)C)cc2)c2c1[nH]c(=O)c1sccc12	Eukaryotic elongation factor 2 kinase (EEF2K, Homo sapiens, UniProt O00418)	enzyme activity, inhibitor	–	0.1 µM	inhibition	9.25%
CCN(CC)Cc1cc(Nc2ccnc3cc(Cl)ccc23)ccc1O	Nuclear receptor subfamily 4 group A member 2	thermal stability, DSF	–	100 µM	ΔTm	-0.09 °C
C1=C/COCc2cc(ccc2OCCN2CCCC2)Nc2nccc(n2)-c2cccc(c2)COC/1	Mitogen-activated protein kinase kinase kinase 1 (MAP3K1, Homo sapiens, UniProt Q13233)	binding	–	0.1 µM	remaining binding	100%
Cc1onc(-c2ccccc2)c1-c1ccc(S(N)(=O)=O)cc1	Nuclear receptor subfamily 4 group A member 2	thermal stability, DSF	–	100 µM	ΔTm	-1 °C
COc1ccc(OCC(=O)N[C@@H](Cc2c[nH]c3ccccc23)C(=O)OC(C)C)cc1	P2RY14	cAMP, antagonist	HEK293	0.1 µM	inhibition	85.6%
COc1ccc2oc(-c3ccc4nc(N)oc4c3)c/c(=N\c3ccccc3NC(=O)CCN)c2c1	Tyrosine-protein kinase JAK3 (JAK3, Homo sapiens, UniProt P52333)	binding	–	1 µM	remaining binding	93%
O=C(N[C@@H](Cc1c[nH]c2ccccc12)C(=O)O)C1c2ccccc2Oc2ccccc21	P2RY14	cAMP, antagonist	HEK293	0.1 µM	inhibition	18.9%
C#Cc1cc(-c2cc(Nc3nc(N[C@@H](C)c4ccc(F)cn4)ncc3Cl)n[nH]2)ccc1C=O	Ribosomal protein S6 kinase alpha-4 (RPS6KA4, Homo sapiens, UniProt O75676)	enzyme activity, inhibitor	–	0.2 µM	inhibition	8.79%
